The source of these data is ChEMBL document CHEMBL4680340, “Discovery and structure activity relationship of glyoxamide derivatives as anti-hepatitis B virus agents” (Bioorg Med Chem, 2021).

Series [1] in a line: Cytotoxicity against human PBMC cells assessed as reduction in cell viability by MTT assay. Format: cell-based.
Series [2] is described as follows: Cytotoxicity against human CEM cells assessed as reduction in cell viability by MTT assay. It counts as cell-based. The note with it: CEM (CCRF-CEM) cells.
The nature of series [3]: Cytotoxicity against human HepG2 cells assessed as reduction in cell viability by MTT assay. It counts as cell-based.
Series [4] in a line: Cytotoxicity against African green monkey Vero cells assessed as reduction in cell viability by MTT assay. Conditions: chlorocebus sabaeus. It counts as cell-based.
Another series relates to Hepatitis B virus. Description: Antiviral activity against Hepatitis B virus infected in human HePAD38 cells assessed as reduction in viral DNA replication incubated for 7 days by RT-PCR analysis. It counts as functional, organism-based. Conditions: HePAD38, 168 h; for EC90: time 7 day. The method, boiled down:
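HepAD38 cells seeded and held 2 days at 37 °C, 5% CO2, then washed with PBS; compounds added in duplicate at various concentrations in tetracycline-free medium (from 40 mM stocks). Day 7: total DNA extracted, HBV DNA quantified by real-time PCR; ΔCT against untreated tetracycline-free control; EC50 and EC90 computed.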

Series [5] in a line: Therapeutic index, ratio of CC50 for human HepG2 cells to IC50 for Hepatitis B virus infected in human HePAD38 cells. Conditions: read-out: Ratio CC50/IC50. Format: toxicity, cell-based.

Some results are limits rather than exact numbers.

In general, CC50 refers to the concentration at which the toxic effect on the cells reaches its halfway point. In general, EC50 refers to the midpoint of the concentration-response curve. For orientation: EC90 means the point of the concentration-response curve where the effect stands at 90%. Consider `Cc1c(C(=O)C(=O)N2CCN(C)CC2)c(C)n(C)c1C(=O)Nc1ccc(F)c(F)c1`, for which the CC50 is at least 100 µM in series [1], 24.7 µM in series [2], 95.4 µM in series [3] and at least 100 µM in series [4]. Further, the EC50 in the series with Hepatitis B virus worked out at 0.005 µM. Besides, in the series on Hepatitis B virus, the EC90 worked out at 0.1 µM.

In the case of `CCOC(=O)C1=C(CN2CCOCC2)NC(c2nccs2)=NC1c1ccc(F)cc1Br` (centres undefined), in the series on Hepatitis B virus, the EC50 was determined as 0.08 µM and the EC90 worked out at 0.28 µM.

With `Cn1cc(C(=O)C(=O)Nc2ccccc2)cc1C(=O)Nc1ccc(F)c(F)c1`, the CC50 is over 100 µM in series [1], over 100 µM in series [2], over 100 µM in series [3] and 13.4 µM in series [4]. The EC50 in the series with Hepatitis B virus is 0.08 µM. For the same compound, the EC90 in the series on Hepatitis B virus stood at 1.8 µM.

Consider `Cn1cc(C(=O)C(=O)NOC2CCCC2)cc1C(=O)Nc1ccc(F)c(F)c1`, for which the CC50 was at least 100 µM in series [1], 37.9 µM in series [2], over 100 µM in series [3] and 80.1 µM in series [4]. In addition, the EC50 in the series on Hepatitis B virus is 0.56 µM. Also, the concentration for an effect of 90% (EC90) in the series with Hepatitis B virus was 2.95 µM.

`CCN(CC)C(=O)C(=O)c1c(C)c(C(=O)Nc2ccc(F)c(F)c2)n(C)c1C`: the CC50 in series [1] is 91.7 µM; in series [2], 16.8 µM; in series [3], 89.9 µM; in series [4], over 100 µM. The half-maximal effective concentration (EC50) in the series on Hepatitis B virus is 0.58 µM. The EC90 with Hepatitis B virus is 5.64 µM.

For the compound `C#CCNC(=O)C(=O)c1c(C)c(C(=O)Nc2ccc(F)c(F)c2)n(C)c1C`, the CC50 was over 100 µM in series [1], over 100 µM in series [2], over 100 µM in series [3] and 46.4 µM in series [4]. In series [5], the selectivity ratio is over 33300. For the same compound, the EC50 in the series with Hepatitis B virus came to 0.003 µM. For the same compound, the EC90 in the series with Hepatitis B virus was 0.014 µM.

Take `Cn1cc(C(=O)C(=O)N2CC(F)(F)C2)cc1C(=O)Nc1ccc(F)c(F)c1`: the half-maximal cytotoxic concentration (CC50) in series [1], in series [2], in series [3] and in series [4] was over 100 µM in each case. For the same compound, the EC50 in the series with Hepatitis B virus came out at 3.8 µM. Besides, the EC90 in the series on Hepatitis B virus was 9.67 µM.

Turning to `O=C(Nc1ccc(F)c(F)c1)c1cc(S(=O)(=O)N2CC(F)(F)C2)ccc1F`, in the series on Hepatitis B virus, the EC50 worked out at 1.2 µM and the EC90 was 6.3 µM.

Consider `Cc1c(C(=O)C(=O)Nc2nccs2)c(C)n(C)c1C(=O)Nc1ccc(F)c(F)c1`, for which the 50% cytotoxic concentration (CC50) is over 100 µM in series [1], 26.8 µM in series [2], 83.9 µM in series [3] and over 100 µM in series [4]. In the series with Hepatitis B virus, the EC50 came to 0.006 µM. For the same compound, in the series with Hepatitis B virus, the EC90 is 0.03 µM.

For the compound `C=CCNC(=O)C(=O)c1cc(C(=O)Nc2ccc(F)c(F)c2)n(C)c1`, the CC50 in series [1] is over 100 µM; in series [2] it was over 100 µM; in series [3], over 100 µM; in series [4], 68.1 µM. Besides, the EC50 in the series with Hepatitis B virus was 0.09 µM. In the series with Hepatitis B virus, the EC90 was found to be 3.05 µM.

For the compound `C=C1[C@H](CO)[C@@H](O)C[C@@H]1n1cnc2c(=O)[nH]c(N)nc21`, the CC50 in series [1] is 15.7 µM; in series [2], over 100 µM; in series [3] it was over 100 µM; in series [4] it was over 100 µM. In the series on Hepatitis B virus, the EC50 is 0.0006 µM. The EC90 in the series with Hepatitis B virus worked out at 0.011 µM.

With `Cn1cc(C(=O)C(=O)N2CCOCC2)cc1C(=O)Nc1ccc(F)c(F)c1`, the CC50 in series [1] was over 100 µM; in series [2] it was over 100 µM; in series [3], 93.9 µM; in series [4] it was 41.9 µM. Further, in the series with Hepatitis B virus, the EC50 stood at 1.1 µM. The EC90 in the series with Hepatitis B virus worked out at 4.62 µM.

`Cn1cc(C(=O)C(=O)Nc2nccs2)cc1C(=O)Nc1ccc(F)c(F)c1`: the CC50 is over 100 µM in series [1], over 100 µM in series [2], over 100 µM in series [3] and 31.2 µM in series [4]. Also, in the series on Hepatitis B virus, the EC50 was 0.47 µM. Also, in the series on Hepatitis B virus, the EC90 was determined as 4.1 µM.

For the compound `Cn1cc(C(=O)C(=O)NCc2ccccc2)cc1C(=O)Nc1ccc(F)c(F)c1`, the CC50 in series [1] is over 100 µM; in series [2], over 100 µM; in series [3] it was over 100 µM; in series [4] it was 62.4 µM. For the same compound, the EC50 with Hepatitis B virus was determined as 0.41 µM. In addition, the EC90 in the series with Hepatitis B virus is 7.95 µM.

For the compound `Nc1ccn([C@@H]2CS[C@H](CO)O2)c(=O)n1` [LAMIVUDINE], the CC50 in series [1], in series [2], in series [3] and in series [4] was over 100 µM in each case. The EC50 in the series with Hepatitis B virus turned out to be 0.41 µM. For the same compound, the EC90 in the series on Hepatitis B virus came out at 1.65 µM.

Regarding `C#CCNC(=O)C(=O)c1cc(C(=O)Nc2ccc(F)c(F)c2)n(C)c1`, the CC50 was 57.9 µM in series [1], 70.3 µM in series [2], over 100 µM in series [3] and 89 µM in series [4]. Also, the EC50 with Hepatitis B virus stood at 5.6 µM. In addition, the EC90 in the series with Hepatitis B virus is over 10 µM.

As for `Cc1c(C(=O)C(=O)Nc2ccccn2)c(C)n(C)c1C(=O)Nc1ccc(F)c(F)c1`, the CC50 was over 100 µM in series [1], 14.6 µM in series [2], 83.7 µM in series [3] and over 100 µM in series [4]. Moreover, in the series with Hepatitis B virus, the EC50 turned out to be 0.004 µM. Also, the EC90 with Hepatitis B virus is 0.06 µM.

As for `Cc1c(C(=O)C(=O)NCc2ccccn2)c(C)n(C)c1C(=O)Nc1ccc(F)c(F)c1`, the CC50 in series [1] is over 100 µM; in series [2], 38.4 µM; in series [3], 7.2 µM; in series [4], 9.6 µM. The EC50 with Hepatitis B virus was 0.16 µM. The EC90 with Hepatitis B virus turned out to be 2.02 µM.

Consider `Cc1c(C(=O)C(=O)Nc2nc3ccccc3[nH]2)c(C)n(C)c1C(=O)Nc1ccc(F)c(F)c1`, for which the CC50 in series [1] was 90 µM; in series [2] it was 35.8 µM; in series [3], 74.9 µM; in series [4] it was 46.9 µM. Moreover, the half-maximal effective concentration (EC50) in the series with Hepatitis B virus worked out at 0.21 µM. In the series with Hepatitis B virus, the EC90 is 3.44 µM.

Consider `Cc1c(C(=O)C(=O)NCc2nccn2C)c(C)n(C)c1C(=O)Nc1ccc(F)c(F)c1`, for which the CC50 was over 100 µM in series [1], 46.9 µM in series [2], 34.7 µM in series [3] and 50.6 µM in series [4]. Besides, the EC50 with Hepatitis B virus came out at 0.01 µM. In the series on Hepatitis B virus, the EC90 stood at 0.17 µM.

In the case of `Cn1cc(C(=O)C(=O)NCC#N)cc1C(=O)Nc1ccc(F)c(F)c1`, the CC50 was over 100 µM in series [1], over 100 µM in series [2], over 100 µM in series [3] and 91.4 µM in series [4]. Also, the EC50 in the series with Hepatitis B virus came out at 5.16 µM. Further, the EC90 in the series with Hepatitis B virus was found to be 10 µM.
